The structures appear in SMILES notation.

Assay [1] concerns the target T1, Bifunctional epoxide hydrolase 2 (Homo sapiens, UniProt P34913).
T1 sequence (P34913 whole entry): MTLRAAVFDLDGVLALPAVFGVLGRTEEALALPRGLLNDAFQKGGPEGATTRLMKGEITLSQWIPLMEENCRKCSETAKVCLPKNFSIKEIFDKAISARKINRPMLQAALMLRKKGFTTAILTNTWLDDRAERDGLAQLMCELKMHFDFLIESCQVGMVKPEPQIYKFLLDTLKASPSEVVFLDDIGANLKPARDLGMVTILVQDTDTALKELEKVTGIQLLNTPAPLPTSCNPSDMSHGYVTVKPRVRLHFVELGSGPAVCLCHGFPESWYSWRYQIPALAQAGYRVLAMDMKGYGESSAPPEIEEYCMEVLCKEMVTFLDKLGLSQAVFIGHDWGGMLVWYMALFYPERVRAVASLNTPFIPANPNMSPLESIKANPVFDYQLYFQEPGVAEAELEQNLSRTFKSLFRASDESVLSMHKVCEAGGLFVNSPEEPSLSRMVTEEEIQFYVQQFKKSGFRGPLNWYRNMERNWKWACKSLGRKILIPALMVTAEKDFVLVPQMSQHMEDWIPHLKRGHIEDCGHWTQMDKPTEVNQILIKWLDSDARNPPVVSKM
Description: Inhibitory activity against human soluble epoxide hydrolase. The essentials:
(§1)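 Recombinant sEH (human HsEH or mouse MsEH) was expressed in baculovirus, affinity-purified to at least 97% purity, and had no detectable esterase or glutathione transferase activity. Enzyme (HsEH 0.20 µM, MsEH 0.10 µM) was preincubated with inhibitor for 5 min at 30 °C in pH 7.4 sodium phosphate buffer. Racemic 4-nitrophenyl-trans-2,3-epoxy-3-phenylpropyl carbonate (40 µM) was then added. 4-Nitrophenolate was read at 405 nm over 1 min. Assays were run in triplicate, with inhibitor up to 500 µM. IC50 came from regression of at least five points.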

The target of assay [2] is T2, Bifunctional epoxide hydrolase 2 (Mus musculus, UniProt P34914).
T2 sequence (P34914 whole entry): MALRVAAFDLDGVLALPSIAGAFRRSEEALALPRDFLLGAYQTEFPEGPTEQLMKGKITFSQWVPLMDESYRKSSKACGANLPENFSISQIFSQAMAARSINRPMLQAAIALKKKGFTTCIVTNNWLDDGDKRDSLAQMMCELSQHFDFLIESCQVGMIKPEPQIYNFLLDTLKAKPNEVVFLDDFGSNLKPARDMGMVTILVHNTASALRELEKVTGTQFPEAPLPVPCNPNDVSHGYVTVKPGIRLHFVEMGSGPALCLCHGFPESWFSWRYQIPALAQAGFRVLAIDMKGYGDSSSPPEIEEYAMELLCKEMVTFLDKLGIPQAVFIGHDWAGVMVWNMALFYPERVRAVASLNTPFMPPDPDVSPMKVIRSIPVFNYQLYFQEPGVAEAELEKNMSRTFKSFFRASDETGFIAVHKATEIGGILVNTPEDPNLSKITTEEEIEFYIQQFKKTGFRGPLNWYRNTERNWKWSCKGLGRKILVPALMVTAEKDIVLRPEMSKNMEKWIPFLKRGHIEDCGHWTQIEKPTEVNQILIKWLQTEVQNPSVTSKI
Description: Inhibitory activity against murine soluble epoxide hydrolase. The essentials:
as §1

`O=C(Nc1ccc(Cl)c(Cl)c1)Nc1ccc(Cl)c(Cl)c1` [US8815951, 299]: in assay [1], the IC50 was 0.257 µM.

`CCCCCCCCCCCCNC(=O)NC1CCCC1` [1-Cyclopentyl-3-dodecyl-urea]: the half-maximal inhibitory concentration (IC50) was 0.549 µM in assay [1] and 0.1 µM in assay [2].

For `CN(C(=O)NC1CCCCC1)c1ccccc1` [3-Cyclohexyl-1-methyl-1-phenyl-urea], the IC50 stood at 129 µM in assay [1] and 195 µM in assay [2].

`CC(C)(C)OC(=O)CNC(=O)NC1CCCCC1` [(3-Cyclohexyl-ureido)-acetic acid tert-butyl ester]: the IC50 is 19 µM in assay [1] and 4.37 µM in assay [2].

For the molecule `CCCCCCCCCCCCNC(=O)NCC(C)(C)C(C)(C)C` [1-Dodecyl-3-(2,2,3,3-tetramethyl-butyl)-urea], the IC50 in assay [1] was determined as 229 µM; in assay [2], 0.129 µM.

`CCCCCCNC(=O)NC` [1-Hexyl-3-methyl-urea] came in with an IC50 in assay [2] of 224 µM.

Usually IC50 stands for the concentration needed to halve the response being measured. A high value points to weaker potency in that assay.

The values above are taken from BindingDB's records for doi:10.1021/jm020269o (The Pennsylvania State University, 2003).
